The record followed here is ChEMBL document CHEMBL3745601 (Medchemcomm, 2015).

The structures appear in SMILES notation.

The subject of data set [1] is Mus musculus. The data set is described as follows: Antineuropathic pain activity in mouse chronic constriction injury model of neuropathic pain assessed as reversal of reduction in paw withdrawal threshold of ipsilateral hind paw at 3 umol/kg, po dosed on day 7 after sciatic nerve ligation and measured at 1 hrs. The data set is classed as functional. In a few lines:
(§1)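 Paw withdrawal threshold (g) measured at 1 h or 3 h after treatment, at day 7 (D7/BL) and at D0. % effect = [PWT at post-treatment time − PWT at D7/BL] / [PWT at D0 − PWT at D7/BL] × 100. Significance set at P<0.05. Procedures otherwise follow earlier work under IASP/NIH animal welfare guidelines.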

In data set [2] the test system is Mus musculus. Description: Antineuropathic pain activity in mouse chronic constriction injury model of neuropathic pain assessed as reversal of reduction in paw withdrawal threshold of ipsilateral hind paw at 1 umol/kg, po dosed on day 7 after sciatic nerve ligation and measured at 1 and 3 hrs. The data set is classed as functional. In a few lines: as §1
Data set [3] concerns Mus musculus. Description: Antineuropathic pain activity in mouse chronic constriction injury model of neuropathic pain assessed as reversal of reduction in paw withdrawal threshold of ipsilateral hind paw at 3 umol/kg, po dosed on day 7 after sciatic nerve ligation and measured at 3 hrs. The data set is classed as functional. Also on record: scale not given: the % may be the effect or the level left. In a few lines: as §1

In data set [4] the target is T1, Adenosine receptor A3 (Homo sapiens, UniProt P0DMS8).
T1 sequence (P0DMS8 whole entry): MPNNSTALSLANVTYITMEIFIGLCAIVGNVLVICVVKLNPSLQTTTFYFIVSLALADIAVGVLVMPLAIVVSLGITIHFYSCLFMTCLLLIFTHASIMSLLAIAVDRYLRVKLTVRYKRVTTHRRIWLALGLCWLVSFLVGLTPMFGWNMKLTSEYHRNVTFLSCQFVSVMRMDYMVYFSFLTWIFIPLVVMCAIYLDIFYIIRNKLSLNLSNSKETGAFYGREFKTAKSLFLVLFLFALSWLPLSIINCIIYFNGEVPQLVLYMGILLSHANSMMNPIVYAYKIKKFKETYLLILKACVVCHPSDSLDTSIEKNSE
Description: Displacement of [125I]N6-(4-amino-3-iodobenzyl)adenosine-5'-N-methyl-uronamide from human adenosine A3 receptor stably expressed in CHO cell membrane by radioligand binding assay. The data set is classed as cell membranes.

Data set [5] has as its system Mus musculus. Description: Induction of mechano-allodynia in mouse chronic constriction injury model of neuropathic pain assessed as paw withdrawal threshold on contralateral side at 3 umol/kg, po. The data set is classed as organism-based. To be noted: in vivo.

Consider `CNC(=O)[C@@]12C[C@@H]1[C@@H](n1cnc3c(NCc4cccc(Cl)c4)nc(-n4cc(-c5ccc(Cl)s5)nn4)nc31)[C@H](O)[C@@H]2O`, for which the Emax at 3 µmol/kg in data set [1] turned out to be 94.7%. The inhibition in vivo at 1 µmol/kg in data set [2] is 70%. In addition, the Activity is listed as 91% in data set [3] and “Non-toxic” in data set [5]. This molecule also gave a Ki in data set [4] of 9.02 nM.

By Emax is commonly meant the greatest response seen or fitted, relative to the assay's reference. As a reminder, the inhibition in vivo is the relative decrease from the control value, in per cent. The Ki is a measure of affinity in units of concentration, obtained from inhibition or displacement.
